Experimental data gathered from unrelated publications.
Lines come from different studies, so protocols differ.
Target: Receptor tyrosine-protein kinase erbB-4 (ERBB4, Homo sapiens, UniProt Q15303)

| Structure (SMILES) | test | conditions | quantity | result |
| --- | --- | --- | --- | --- |
| O=c1[nH]c2ccccc2n1C1CCN(Cc2ccc(-c3[nH]c4cc5ncnc5cc4nc3-c3ccccc3)cc2)CC1 | cell-free assay | 0.5 µM | remaining signal | 105% |
| C#Cc1n[nH]c2c(-c3cn([C@@H](C)c4ccccc4)c(=O)[nH]c3=O)cc(F)cc12 | enzyme activity, inhibitor | 0.1 µM | inhibition | -16.5% |
| Cn1cc(-c2cc(F)cc(N3CCn4c(cc5c4CCCC5)C3=O)c2CO)cc(Nc2ccc(N3CCN(C4COC4)CC3)cn2)c1=O | enzyme activity, inhibitor | 0.1 µM | inhibition | 8% |
| C#Cc1n[nH]c2c(-c3cn([C@@H](C)c4ccccn4)c(=O)[nH]c3=O)cc(F)cc12 | enzyme activity, inhibitor | 0.1 µM | inhibition | -15.6% |
| CC(C)(C)c1cc(C=C(C#N)C#N)cc(Br)c1O | enzyme activity, inhibitor | 0.5 µM | remaining activity | 94% |
| COc1cc(Nc2ncc(F)c(Nc3ccc4c(n3)NC(=O)C(C)(C)O4)n2)cc(OC)c1OC | binding, competition with immobilised ligand | 10 µM | inhibition | 89% |
| Nc1ncc(-c2nc(N3CCOCC3)nc(N3CCOCC3)n2)c(C(F)F)n1 | binding, competition with immobilised ligand | 10 µM | remaining binding | 60% |
| COc1ncccc1-c1cnn2ccc(N3CCN(C(=O)OC(C)C)CC3)nc12 | binding, competition with immobilised ligand | 1 µM | remaining binding | 100% |
| N#CC1(c2ccccn2)CCN(Cc2cc(C(=O)O)c(=O)n3ccccc23)CC1 | cell-free assay, competition with immobilised ligand | 1 µM | remaining binding | 72% |
| Cn1cc(-c2cccc(N3CCc4c(sc5c4CC(C)(C)C5)C3=O)c2CO)cc(Nc2ccncn2)c1=O | enzyme activity, inhibitor | 1 µM | inhibition | 0% |
| Cn1cncc1[C@@](O)(COc1ccc(C#N)cc1-c1ccc(OC(F)(F)F)cc1)c1ccc(C#N)cc1 | cell-free assay, competition with immobilised ligand | 1 µM | remaining binding | 100% |
| Cc1nn(C)cc1-c1nc2c(N3CCN(Cc4ccc(Cl)cc4)CC3)c(Cl)cnc2[nH]1 | binding, competition with immobilised ligand | 1 µM | remaining binding | 100% |
